Test results from ChEMBL document CHEMBL1122940, “Cyclic guanidines. 17. Novel (N-substituted amino)imidazo[2,1-b]quinazolin-2 ones: water-soluble platelet aggregation inhibitors” (J Med Chem, 1985).

What was measured:
Rattus norvegicus [1] = organism: Rattus norvegicus; assay: In vitro inhibition of blood platelet aggregation (ADP) in rats; format: functional
Rattus norvegicus [2] = assay: Ex vivo in vitro inhibition of blood platelet aggregation (ADP) in rats at oral dose 10 mg/kg 1 hour before the test; format: functional
Rattus norvegicus [3] = organism: Rattus norvegicus; assay: In vitro inhibition of blood platelet aggregation (collagen) in rats; format: functional
Rattus norvegicus [4] = assay: Ex vivo inhibition of blood platelet aggregation (collagen) in rats at oral dose 10 mg/kg 1 hour before the test; format: functional
Rattus norvegicus [5] = assay: Ex vivo in vitro inhibition of blood platelet aggregation (ADP) in rats at oral dose 10 mg/kg 1 hour before the test; Platelet aggregation could not be measured optically because this compound causes hemolysis; format: functional, organism-based; design: dose 10 mg/kg
Rattus norvegicus [6] = assay: Ex vivo inhibition of blood platelet aggregation (collagen) in rats at oral dose 10 mg/kg 1 hour before the test; Platelet aggregation could not be measured optically because this compound causes hemolysis; format: functional, organism-based; design: dose 10 mg/kg
Rattus norvegicus [7] = assay: Inhibition of blood platelet aggregation in rats (collagen) after intravenous infusion at dose 10 mg/kg after 10 min; format: functional
Procedure, shortened: (§1)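 Compounds were dissolved in physiological saline and infused continuously through the femoral vein into fed rats under pentobarbital anesthesia, at 1 mg/kg over 15 min or 10 mg/kg over 10 min. Citrated cardiac blood was drawn 15 or 10 min later, and aggregation was measured as in the in vitro test. Collagen was read as ΔA/min and ADP as ΔA. Values are mean ± SD of five animals, as percent inhibition versus control.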

Rattus norvegicus [8] = assay: Inhibition of blood platelet aggregation in rats (ADP) after intravenous infusion at dose 10 mg/kg after 10 min; format: functional; procedure, shortened: as §1
Rattus norvegicus [9] = assay: Change in heart rate 1 hour after oral administration at dose 50 mg/kg; format: functional
Rattus norvegicus [10] = assay: Decrease in systolic BP 7 hours after oral administration at dose 50 mg/kg; format: functional
Rattus norvegicus [11] = assay: Change in heart rate 3 hours after oral administration at dose 50 mg/kg; format: functional
Rattus norvegicus [12] = assay: Decrease in systolic BP 3 hours after oral administration at dose 50 mg/kg; format: functional
Rattus norvegicus [13] = assay: Decrease in systolic BP 2 hours after oral administration at dose 50 mg/kg; format: functional
Rattus norvegicus [14] = assay: Change in heart rate 2 hours after oral administration at dose 50 mg/kg; format: functional
Rattus norvegicus [15] = assay: Decrease in systolic BP 1 hour after oral administration at dose 50 mg/kg; format: functional
Rattus norvegicus [16] = assay: Change in heart rate 7 hours after oral administration at dose 50 mg/kg; format: functional
Rattus norvegicus [17] = assay: Decrease in systolic BP 5 hours after oral administration at dose 50 mg/kg; format: functional
Rattus norvegicus [18] = assay: Change in heart rate 5 hours after oral administration at dose 50 mg/kg; format: functional
Rattus norvegicus [19] = assay: Duration of inhibition of blood platelet aggregation in rats (collagen) 3 hr after oral administration at dose 10 mg/kg; format: functional
Procedure, shortened: (§2)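 Rats got a single oral dose of 10 mg/kg, and controls got vehicle alone. Blood was collected 3 h later and aggregation was run ex vivo. Collagen-induced aggregation was read as ΔA/min and ADP-induced aggregation as ΔA. Values are mean ± SD of five animals, with percent inhibition versus vehicle control.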

Rattus norvegicus [20] = assay: Inhibition of blood platelet aggregation in rats (ADP) after intravenous infusion at dose 1 mg/kg after 15 min; format: functional; procedure, shortened: as §1
Rattus norvegicus [21] = assay: Inhibition of blood platelet aggregation in rats (collagen) after intravenous infusion at dose 1 mg/kg after 15 min; format: functional; procedure, shortened: as §1
Rattus norvegicus [22] = assay: Duration of inhibition of blood platelet aggregation in rats (ADP) 3 hours after oral administration at dose 10 mg/kg; format: functional; procedure, shortened: as §2
Rattus norvegicus [23] = assay: Duration of inhibition of blood platelet aggregation in rats (collagen) 3 hours after oral administration at dose 10 mg/kg; format: functional; procedure, shortened: as §2
Rattus norvegicus [24] = assay: Ex vivo in vitro inhibition of blood platelet aggregation (ADP) in rats at oral dose 10 mg/kg 1 hour before the tes; format: functional

Row | EC50 (Rattus norvegicus [1]) [nM] | EC50 (Rattus norvegicus [3]) [nM] | SMILES | platelet aggregation (Rattus norvegicus [2]) | platelet aggregation rate (Rattus norvegicus [4]) | also measured
1 | 24000 | – | CNc1ccc2c(c1)CN1CC(=O)NC1=N2 | – | – | –
2 | 96000 | – | O=C1CN2Cc3ccc(N4CCOCC4)cc3N=C2N1 | – | – | –
3 | – | 100 | O=C1CN2Cc3c(sc4c3CCCC4)N=C2N1 | 0.112 ΔA | 0.073 ΔA/min | –
4 | 2700 | 1500 | CN(C)c1cccc2c1CN1CC(=O)NC1=N2 | – | – | –
5 | 350000 | – | O=C1CN2Cc3c(Cl)cc(N4CCCCC4)cc3N=C2N1 | – | – | –
6 | 22500 | 20000 | O=C1CN2Cc3c(cccc3N3CCCCC3)NC2=N1 | – | – | –
7 | 2600 | 1900 | O=C1CN2Cc3cc(N4CCCC4)ccc3N=C2N1 | – | – | –
8 | 5400 | 580 | Cc1cc2c(cc1N1CCCCC1)CN1CC(=O)NC1=N2 | – | – | Inhibition (Rattus norvegicus [5]): Platelet aggregation could not be measured optically because this compound causes hemolysis; Inhibition (Rattus norvegicus [6]): Platelet aggregation could not be measured optically because this compound causes hemolysis
9 | 170000 | 16000 | Nc1ccc2c(c1)CN1CC(=O)NC1=N2 | – | – | –
10 | 5000 | 2000 | O=C1CN2Cc3cc(N4CCOCC4)ccc3N=C2N1 | 0.201 ΔA | 0.154 ΔA/min | platelet aggregation rate (Rattus norvegicus [7]): 0.09 ΔA/min; platelet aggregation (Rattus norvegicus [8]): 0.202 ΔA
11 | 7000 | 1200 | CN(C)c1ccc2c(c1Cl)CN1CC(=O)NC1=N2 | 0.098 ΔA | 0.019 ΔA/min | platelet aggregation rate (Rattus norvegicus [7]): 0 ΔA/min; Change in heart rate (Rattus norvegicus [9]): 46%; Change in BP (Rattus norvegicus [10]): 34 mmHg; platelet aggregation (Rattus norvegicus [8]): 0.208 ΔA; Change in heart rate (Rattus norvegicus [11]): 43%; Change in BP (Rattus norvegicus [12]): 35 mmHg; Change in BP (Rattus norvegicus [13]): 43 mmHg; Change in heart rate (Rattus norvegicus [14]): 46%; Change in BP (Rattus norvegicus [15]): 45 mmHg; Change in heart rate (Rattus norvegicus [16]): 38%; Change in BP (Rattus norvegicus [17]): 36 mmHg; Change in heart rate (Rattus norvegicus [18]): 41%
12 | 5400 | 1400 | CN(C)c1ccc2c(c1)CN1CC(=O)NC1=N2 | 0.193 ΔA | 0.071 ΔA/min | platelet aggregation rate (Rattus norvegicus [19]): 0.154 ΔA/min; platelet aggregation (Rattus norvegicus [20]): 0.142 ΔA; platelet aggregation rate (Rattus norvegicus [21]): 0.058 ΔA/min; platelet aggregation (Rattus norvegicus [22]): 0.16 ΔA
13 | 4000 | 1400 | CC1CCCCN1c1ccc2c(c1Cl)CN1CC(=O)NC1=N2 (stereo not drawn) | – | – | –
14 | 1100 | 440 | CN(C)c1cc2c(cc1Cl)NC1=NC(=O)CN1C2 | 0.15 ΔA | 0.082 ΔA/min | Change in heart rate (Rattus norvegicus [9]): 42%; Change in BP (Rattus norvegicus [10]): 23 mmHg; Change in heart rate (Rattus norvegicus [11]): 47%; Change in BP (Rattus norvegicus [12]): 26 mmHg; Change in BP (Rattus norvegicus [13]): 27 mmHg; platelet aggregation rate (Rattus norvegicus [23]): 0.136 ΔA/min; Change in heart rate (Rattus norvegicus [14]): 50%; Change in BP (Rattus norvegicus [15]): 30 mmHg; Change in heart rate (Rattus norvegicus [16]): 41%; platelet aggregation (Rattus norvegicus [22]): 0.171 ΔA; Change in BP (Rattus norvegicus [17]): 28 mmHg; Change in heart rate (Rattus norvegicus [18]): 46%
15 | 290000 | – | CN(C)c1cc(Cl)c2c(c1)NC1=NC(=O)CN1C2 | – | – | –
16 | 7900 | 1200 | O=C1CN2Cc3c(ccc(N4CCCCC4)c3Cl)NC2=N1 | – | – | –
17 | 400 | 460 | O=C1CN2Cc3cc(N4CCCCC4)c(Cl)cc3N=C2N1 | 0.137 ΔA | 0.039 ΔA/min | platelet aggregation rate (Rattus norvegicus [19]): 0.18 ΔA/min; platelet aggregation (Rattus norvegicus [22]): 0.189 ΔA
18 | 5600 | 1300 | CCN(CC)c1ccc2c(c1Cl)CN1CC(=O)NC1=N2 | 0.201 ΔA | 0.041 ΔA/min | –
19 | 3800 | 330 | O=C1CN2Cc3cc(N4CCCCC4)ccc3N=C2N1 | 0.121 ΔA | 0.068 ΔA/min | platelet aggregation rate (Rattus norvegicus [19]): 0.118 ΔA/min; Change in heart rate (Rattus norvegicus [9]): 27%; Change in BP (Rattus norvegicus [10]): 9 mmHg; Change in heart rate (Rattus norvegicus [11]): 27%; platelet aggregation (Rattus norvegicus [20]): 0.116 ΔA; Change in BP (Rattus norvegicus [12]): 12 mmHg; Change in BP (Rattus norvegicus [13]): 12 mmHg; Change in heart rate (Rattus norvegicus [14]): 32%; platelet aggregation rate (Rattus norvegicus [21]): 0 ΔA/min; Change in BP (Rattus norvegicus [15]): 18 mmHg; Change in heart rate (Rattus norvegicus [16]): 17%; platelet aggregation (Rattus norvegicus [22]): 0.158 ΔA; Change in BP (Rattus norvegicus [17]): 12 mmHg; Change in heart rate (Rattus norvegicus [18]): 25%
20 | 2000 | 1700 | CC1CCCCN1c1ccc2c(c1)CN1CC(=O)NC1=N2 (stereo not drawn) | – | 0.145 ΔA/min | platelet aggregation (Rattus norvegicus [24]): 0.19 ΔA
21 | – | – | O=C1CN2Cc3c(ccc(Cl)c3Cl)N=C2N1 [ANAGRELIDE] | – | 0.067 ΔA/min | platelet aggregation (Rattus norvegicus [24]): 0.248 ΔA
22 | 4000 | 2300 | CC1CCN(c2ccc3c(c2Cl)CN2CC(=O)NC2=N3)CC1 | – | – | –
23 | 360 | 100 | O=C1CN2Cc3cc(N4CCOCC4)c(Cl)cc3N=C2N1 | 0.122 ΔA | 0.055 ΔA/min | –
24 | 220000 | – | Cc1cc2c(cc1N1CCCCC1)NC1=NC(=O)CN1C2 | – | – | –
25 | 26000 | – | CN(Cc1ccccc1)c1ccc2c(c1)CN1CC(=O)NC1=N2 | – | – | –
26 | 2800 | 18000 | CC1CCN(c2ccc3c(c2)CN2CC(=O)NC2=N3)CC1 | 0.188 ΔA | 0.122 ΔA/min | –
27 | 3000 | 2700 | O=C1CN2Cc3c(ccc(N4CCCC4)c3Cl)NC2=N1 | – | – | –
28 | 46000 | 8000 | O=C1CN2Cc3ccc(N4CCCCC4)cc3N=C2N1 | – | – | –

Row | SMILES | EC50 (Rattus norvegicus [1]) [nM] | EC50 (Rattus norvegicus [3]) [nM] | platelet aggregation (Rattus norvegicus [2]) | platelet aggregation rate (Rattus norvegicus [4]) | also measured
29 | CN1CCN(c2ccc3c(c2Cl)CN2CC(=O)NC2=N3)CC1 | 8000 | 3000 | 0.189 ΔA | 0.149 ΔA/min | –
